Screening results deposited in PubChem by The Scripps Research Institute Molecular Screening Center.
OXTR potentiator = human OXTR potentiators, primary screen, fluorescence, CHO-OTR cells, Fluo-8 calcium; Fluo-8 calcium fluorescence, potentiator mode; 0% = oxytocin EC15, 100% = EC100; activation, % at 3 µM; 320,000 compounds, 0.061% hits; AID 2445, 2010;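 active = activation above that plate's cutoff, the mean activation of tested compounds plus 3 SD, cut at about 6.6% in these data, passing the limit was not always enough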
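Material: CHO-OTR cells, human receptor; compound dosing: single dose, 3.0 µM nominal final compound concentration; schedule: 6 min compound pre-incubation at room temperature, 100 s kinetic read; measured by: kinetic Fluo-8 calcium fluorescence; read-out basis: % activation vs EC15 and EC100 oxytocin; controls: EC15 oxytocin alone as 0%, 75 nM oxytocin as 100%; replicates: singlicate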
OXTR ag = human OXTR agonists, primary screen, fluorescence, CHO-OTR cells, Fluo-8 calcium | Oxytocin receptor (Homo sapiens), P30559 | Fluo-8 calcium fluorescence; normalized: DMSO 0%, oxytocin 100% | activation, % at 3 µM | 320,000 compounds, 0.32% hits;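 active = activation above the mean of all tested compounds plus 3 SD, cutoff set per screening run, cut at about 20% in these data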;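 also: peak over basal fluorescence ratio from a 100 s FLIPR kinetic read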
TAAR1 antagonist = human TAAR1 antagonists, primary screen, Fluo-8 calcium fluorescence, CHO RD-HGA16 cells | Trace amine-associated receptor 1 (Homo sapiens), Q96RJ0 | antagonist | inhibition, % at 3 µM | 360,000 compounds, 1.5% hits;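 active = inhibition above a per-plate cutoff, the mean inhibition of test compounds on that plate plus 3 SD, cut at about 49% in these data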
Target sequence (Q96RJ0 whole entry, looked up): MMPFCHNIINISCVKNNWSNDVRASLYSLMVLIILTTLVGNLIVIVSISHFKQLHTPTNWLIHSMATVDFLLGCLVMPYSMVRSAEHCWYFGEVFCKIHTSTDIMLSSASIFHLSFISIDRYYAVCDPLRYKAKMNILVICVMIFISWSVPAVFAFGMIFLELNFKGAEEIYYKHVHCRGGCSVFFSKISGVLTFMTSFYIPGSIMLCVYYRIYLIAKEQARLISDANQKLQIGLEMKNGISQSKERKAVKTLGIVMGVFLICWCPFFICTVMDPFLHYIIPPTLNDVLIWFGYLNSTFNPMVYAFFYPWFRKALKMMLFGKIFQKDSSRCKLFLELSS
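System: CHO RD-HGA16 cells bearing hTAAR1. Reagent: EC80 β-phenethylamine stimulus. Schedule: seeding 17-24 h prior, 75-min 37 °C, 30-min RT dye loading. Signal: Fluo-8 intracellular calcium dye fluorescence, real-time kinetic reads. Read-out: % inhibition from peak post-agonist over basal fluorescence ratio. Benchmarks: vehicle wells and EC80 agonist wells. Replicates: n of 1.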
V1aR counter = agonists of human V1a receptor, primary screen, counter-screen for OXTR agonist project, fluorescence, CHO-V1R cells; Vasopressin V1a receptor (Homo sapiens), P37288; Fluo-8 calcium fluorescence, agonist mode; 0% DMSO, 100% 3 nM vasopressin; activation, % at 3 µM; 320,000 compounds, 0.25% hits;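 active = activation above the mean activation of all tested compounds plus 3 SD, per screening run, cut at about 20% in these data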;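 also: signal is peak over basal fluorescence ratio across a 100 second FLIPR read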
TAAR1 agonist = human TAAR1 agonists, primary screen, Fluo-8 calcium fluorescence, CHO RD-HGA16 cells; vehicle wells 0%, saturating PEA agonist 100%; activation, % at 3 µM; 360,000 compounds, 0.99% hits;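 active = activation above the mean activation of all test compounds in the run plus 3 SD, cut at about 38% in these data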
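Repeats: no replicates (n 1) | Material: CHO-derived RD-HGA16 cells with stable Gα16 and human TAAR1 | Technique: Kinetic Fluo-8 calcium fluorescence | Schedule: 17-24 h seeding, 75 min 37 °C dye, 30 min RT | Evaluation: % activation from peak over basal fluorescence ratio, DMSO-to-PEA scaled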
Numbers stand for hits; i = inactive; nt = no result given. In the library only some 2.3% were active in any assay of this set; here they are far more common.

SMILES	OXTR potentiator	OXTR ag	TAAR1 antagonist	V1aR counter	TAAR1 agonist
CC(C)(C)c1ccc(C(=O)Nc2ccccc2Cl)cc1	i	i	i	i	i
COc1ccc(NC(=O)Nc2cccc3c2O[C@H](CN(C)C(=O)Nc2ccc(C(F)(F)F)cc2)[C@@H](C)CN([C@H](C)CO)C3=O)cc1	i	i	nt	i	nt
C=CCC[C@@H](Cc1ccc(F)cc1)C(=O)OC[C@@H]1CCCN1C(=O)[C@H](CC=C)CC(=O)N[C@H](CO)Cc1ccccc1	i	i	i	i	i
CC(C)(C)C(=O)Nc1scc(-c2ccc(-c3ccccc3)cc2)c1C(=O)O	i	26	i	39	i
COc1ccc(NC(=O)C(C)Oc2ccc(/C(C)=N\O)cc2)cc1 (centres undefined)	i	40	i	33	55
CC(C)CCNC(=O)C(c1ccncc1)N(C(=O)Cn1nnc(-c2ccc(F)cc2)n1)c1ccccc1F (centres undefined)	i	i	i	i	i
CS(=O)(=O)c1ccc(-c2sc3ccccc3c2C#CCCO)cc1	i	i	54	i	i
O=C(Nc1cccc2ccccc12)N1CCOCC1	i	i	i	i	i
Cc1cnc(NC(=O)CSc2nnc(CNc3ccc(F)cc3)n2CC2CCCO2)s1 (centres undefined)	i	i	i	i	i
Cn1c(CC(=O)Nc2ccc(Cl)c(Cl)c2)nnc1SCC(=O)NCc1ccccc1	i	i	i	i	37.7
COc1ccc2[nH]c3c4c(ccc3c2c1)C(=O)C=CC4=O	nt	nt	77	nt	44
CC(C)(C)OC(=O)N(Cc1ccccc1)Cc1ccc(OCc2cccc(NC(=O)C3CC3)c2)cc1	nt	nt	53	nt	i
OCC1(CCOc2ccccc2)CCN(CCCn2cccn2)CC1	i	i	i	i	i
Nc1ccc2nc3c(=O)n(C4CCCCC4)c(=O)[nH]c3nc2c1	i	91	i	159	88
O=C(Nc1ccccc1Cl)c1ccccc1CC(O)(c1ccccc1)c1ccccc1	nt	nt	54	nt	i
Nc1ccc2c(c1)OCCOCCOCCOCCOCCO2	i	i	i	i	i
CCN1C(=O)/C(=C/c2ccc(N3CCCC3)cc2)NC1=S	i	110	82	91	84
O=C1[C@H]2[C@@H](c3ccccc3)N[C@]3(CCCN(Cc4ccc(C(F)(F)F)cc4)C3=O)[C@H]2C(=O)N1Cc1ccccc1	nt	nt	50	nt	i
O=C(c1nc2ccc(Cl)cn2c1CN1CCCC1)N1CCc2ccccc2C1	i	i	i	i	47.2
Cc1cc(/C=C2/C(=O)N(C)C(=S)N2C)ccc1N1CCCC1	i	23	i	29	i
CCOc1ccc(NC(=O)Cc2ccc(NC3=NC4CS(=O)(=O)CC4S3)cc2)cc1 (centres undefined)	i	i	i	i	i
O=C(NC(=S)Nc1ccc(Cc2ccncc2)cc1)c1ccccc1	i	i	i	i	i
COc1cc(C#Cc2c(-c3cncn3C)n(C)c3ccc(-c4ccc(CN5CCOCC5)cc4)cc23)cc(OC)c1	i	i	56	i	i
CC(C)Cn1cnc2c(c(-c3ccccc3)c(-c3ccccc3)n2Cc2ccco2)c1=N	i	i	i	i	41.9
COc1ccc2ccccc2c1/C=N/NC(=O)c1nnn(-c2nonc2N)c1C(C)C	i	i	55	i	i
SMILES	OXTR potentiator	OXTR ag	TAAR1 antagonist	V1aR counter	TAAR1 agonist
CC(C)Cc1csc(=S)[nH]1	nt	nt	i	nt	i
CCc1ccccc1-n1ncc(C(=O)Nc2ccc(OC)cc2)c1C	nt	nt	i	nt	i
Cn1c(=O)[nH]c(=O)c2c1nc(N1CCCCCC1)n2CCSc1nc2ccccc2[nH]1	i	i	i	i	i
Cc1ccc(S(=O)(=O)N2CCCCC2)c(C)c1NS(C)(=O)=O	i	i	i	i	i
O=C(CCNC(=O)c1ccco1)NNC(=O)c1ccc(Br)cc1	nt	nt	i	nt	i
Cc1ccccc1OCCn1ccnc1	i	i	i	i	i
COCCNC(=O)C(c1cccs1)N(Cc1ccccc1)C(=O)Cn1nnc2ccccc21 (centres undefined)	i	i	i	i	i
COc1ccc(CCNC(=O)c2cccc(S(=O)(=O)N3CCCCC3)c2)cc1	i	i	i	i	i
O=C(NCc1ccccc1F)C(=O)NCC1CCCN1S(=O)(=O)c1ccccc1 (centres undefined)	i	i	i	i	i
COc1ccccc1/C=N/NC(=O)c1cccc(NC(=O)c2ccccc2Cl)c1	i	i	49	i	i
COc1cccc(C2C(C(=O)Nc3ccccc3)=C(C)N=c3s/c(=C/c4ccc(OCC(=O)O)cc4)c(=O)n32)c1 (centres undefined)	i	i	i	i	i
Cc1ccc(/C=N/NC(=O)c2nnn(-c3nonc3N)c2C(C)C)o1	i	i	i	i	38
Cc1nc(C(C)NC(=O)c2cc(COc3ccc(C)c(C)c3)on2)c(C)s1 (centres undefined)	i	i	i	i	i
Cc1ccc(S(=O)(=O)N2CCCC(C(=O)Nc3cccnc3)C2)cc1 (centres undefined)	i	i	i	i	i
Cc1cccc(N2CCN(C(=O)c3ccc(CS(=O)(=O)c4ccccc4C)o3)CC2C)c1 (centres undefined)	i	i	50	i	i
C=CCNC(=S)NNC(=O)CCC(O)COCCC(C)C (centres undefined)	i	i	i	i	i
Nc1c(N(CCO)C(=O)COc2ccc(Cl)cc2)c(=O)[nH]c(=O)n1Cc1ccccc1	i	i	i	i	i
COc1ccc(C2C(C(=O)c3ccccc3)N3c4ccccc4C=CC3C2[N+](=O)[O-])cc1 (centres undefined)	nt	nt	i	nt	43
COc1ccccc1CN1CCNC(=O)C1CC(=O)NC1Cc2ccccc2C1 (centres undefined)	i	i	i	i	41
O=C(N/N=C1\C2CN3CCN(C2)CC1(c1ccccc1)C3)c1ccc(F)cc1	i	i	i	i	i
Cc1ccc(-c2noc(=O)n2CC(=O)Nc2ccc(S(=O)(=O)NC3CC3)cc2)cc1	i	i	i	i	i
O=S(=O)(NCC(Nc1ccccc1)c1ccccc1)c1ccc(Cl)cc1 (centres undefined)	i	i	51.3	i	i
CCCCNC(=O)c1sc(=S)n2c1[nH]c(=O)c1ccc(C(=O)NCCc3ccc(OC)c(OC)c3)cc12	i	i	nt	i	nt
CC(C)NC(=O)N(C)C[C@H]1Oc2c(NC(=O)Nc3ccc4c(c3)OCO4)cccc2C(=O)N([C@H](C)CO)C[C@@H]1C	i	i	i	i	i
Cc1ccc(CN2C(=O)N/C(=C\c3ccc(N4CCOCC4)cc3)C2=O)cc1	i	i	i	i	i
CCOc1ccc(/C=C2\CCCc3c2nc2ccccc2c3C(=O)O)cc1OC	i	100.2	nt	134.8	nt
CCOC(=O)Cc1csc(NC(=O)C(C)c2ccc([N+](=O)[O-])cc2)n1 (centres undefined)	i	26.7	i	25.9	49.7
COc1ccc(CN2C(=O)c3cccc4cccc(c34)C2=O)cc1	i	i	i	i	i
Nc1ccccc1C(=O)N/N=C1\C2CN3CCN(C2)CC1(c1ccccc1)C3	14	i	i	i	i
